Data set [1] concerns the target Cholinesterase (Homo sapiens) (UniProt P06276). Nature of the data set: Activity of BuChE in 10% human plasma. The format is cell-free. On the set-up: Vmax(app): unit not given here. In outline:
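Citrated human venous blood was centrifuged, and the pooled plasma or serum was diluted with phosphate buffer pH 7.4. Whole blood was used undiluted. Ester substrate at 5 × 10^-5 M was added from acetonitrile and incubated at 37 °C. Timed aliquots were quenched in ZnSO4 in MeCN/H2O and analysed by HPLC at 230 nm. Apparent KM and Vmax were fitted to the integrated Michaelis-Menten equation. Triplicate.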

Data set [2] can be described thus: Stability in 10% human plasma assessed as half life of hydrolysis at pH 7.4. The class given is ADME, cell-free. In outline: (§1)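 Pooled plasma or serum from centrifuged citrated human venous blood, diluted with pH 7.4 phosphate buffer (whole blood undiluted), preheated to 37 ± 0.5 °C. Ester added from acetonitrile at 5 × 10^-5 M. Aliquots were quenched in 2% ZnSO4 in MeCN/H2O (1:1), centrifuged, and analysed by gradient C18 HPLC (230 nm) until the parent was consumed. Fit to first-order decay; triplicate.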

Data set [3] concerns Platelet. Nature of the data set: Inhibition of arachidonic acid-induced platelet aggregation in whole blood at 100 uM. The class given is functional. In outline: (§2)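 Citrated human whole blood (500 µL) diluted with 500 µL saline, equilibrated 10 min at 37 °C, then pre-incubated 10 min with stirring with test compound added in DMSO (10 µL). Aggregation triggered by arachidonic acid (0.5 mM); impedance read over 6 min. Inhibition tested over 5-100 µM; fit by nonlinear regression.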

Data set [4] concerns Plasma. Nature of the data set: Stability in 10% human plasma assessed as aspirin yield at pH 7.4. The class given is ADME, cell-free. A digest of the protocol:
as §1

The subject of data set [5] is Platelet. Nature of the data set: Inhibition of arachidonic acid-induced platelet aggregation in whole blood. The format is functional, tissue-based. In outline: as §2
Data set [6] is described as follows: Stability in 30% human plasma assessed as half life of hydrolysis at pH 7.4. The format is ADME, cell-free. In outline:
as §1

Data set [7] concerns Plasma. Nature of the data set: (§3) Stability in 50% human plasma assessed as half life of hydrolysis at pH 7.4. To be noted: plasma. The class given is ADME, cell-free. A digest of the protocol: (§4)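 Ester at 5 × 10^-5 M, added from acetonitrile, was incubated at 37 °C in pooled citrated human plasma diluted to 50% with phosphate buffer pH 7.4. Aliquots were deproteinised with ZnSO4 in MeCN/H2O and the remaining ester was quantified by HPLC at 230 nm. The rate constant came from an exponential decay fit. Triplicate.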

Data set [8] has as its system Plasma. In words: Stability in 30% human plasma assessed as aspirin yield at pH 7.4. The format is ADME, cell-free. In outline: as §1
Data set [9] has as its target Butyrylcholinesterase (Rattus norvegicus) (UniProt Q9JKC1). Nature of the data set: Activity of BuChE in 10% rat plasma.
Data set [10] can be described thus: Stability in 30% human plasma assessed as half life of hydrolysis at pH 7.4 in presence of 10 uM carboxylesterase inhibitor BNPP. The class given is ADME, cell-free. Conditions: pH 7.4, with BNPP (carboxylesterase inhibitor). In outline: (§5)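 Pooled citrated human plasma was diluted to 30% with phosphate buffer pH 7.4. Inhibitor was preincubated for 5 min before adding ester (5 × 10^-5 M) at 37 °C. Lines 15-16 used plasma from a donor with dibucaine-resistant BuChE. Timed aliquots were quenched with ZnSO4 in MeCN/H2O, and parent and aspirin were measured by HPLC at 230 nm. kobs came from exponential decay. Three determinations, mean ± SD.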

The nature of data set [11]: Stability in 30% human plasma assessed as half life of hydrolysis at pH 7.4 in presence of 20 uM cholinesterase inhibitor eserine. Conditions: pH 7.4, with eserine (cholinesterase inhibitor). The class given is ADME, cell-free. In outline: as §5
Data set [12] is described as follows: Stability in 30% human plasma assessed as half life of hydrolysis at pH 7.4 in presence of 100 uM AChE inhibitor BW284c51. To be noted: pH 7.4, with BW284c51 (AChE inhibitor). The class given is ADME, cell-free. In outline: as §5
Data set [13] can be described thus: Stability in 30% human plasma assessed as half life of hydrolysis at pH 7.4 in presence of 0.1 uM AChE inhibitor BW284c51. The class given is ADME, cell-free. Conditions: pH 7.4, with BW284c51 (AChE inhibitor). A digest of the protocol: as §5
A short description of data set [14]: Stability in 30% human plasma assessed as half life of hydrolysis at pH 7.4 in presence of 20 uM BuChE subtype inhibitor dibucaine. The class given is ADME, cell-free. To be noted: pH 7.4, with dibucaine (BuChE subtype inhibitor). In outline: as §5
Data set [15] can be described thus: Stability in 30% human plasma assessed as half life of hydrolysis at pH 7.4 in presence of 10 uM BuChE inhibitor iso-OMPA. The format is ADME, cell-free. Conditions: pH 7.4, with iso-OMPA (BuChE inhibitor). A digest of the protocol: as §5
Data set [16] has as its system Plasma. Nature of the data set: Stability in 30% human plasma assessed as aspirin yield at pH 7.4 in presence of 2 mM arylesterase inhibitor EDTA. The class given is ADME, cell-free. A digest of the protocol: (§6)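 Diluted human plasma (30%, pH 7.4, 37 °C) pre-incubated 5 min with inhibitor (EDTA 2 mM or BNPP 10 µM) before ester addition at 5 × 10^-5 M from acetonitrile. ZnSO4/MeCN quench, then HPLC of ester and aspirin. First-order fit; three determinations.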

In data set [17] the test system is Plasma. In words: Stability in 30% human plasma assessed as aspirin yield at pH 7.4 in presence of 10 uM carboxylesterase inhibitor BNPP. The format is ADME, cell-free. In outline:
as §6

Data set [18] relates to Plasma. Nature of the data set: Stability in 30% human plasma assessed as aspirin yield at pH 7.4 in presence of 100 uM AChE inhibitor BW284c51. The format is ADME, cell-free. In outline: as §5
For data set [19], the system named is Plasma. Nature of the data set: Stability in 30% human plasma assessed as aspirin yield at pH 7.4 in presence of 20 uM BuChE subtype inhibitor dibucaine. The class given is ADME, cell-free. In outline: as §5
Data set [20] can be described thus: Stability in 30% human plasma assessed as half life of hydrolysis at pH 7.4 in presence of 20 uM dubucaine-insensitive BuChE subtype inhibitor dibucaine. The class given is ADME, cell-free. Conditions: pH 7.4, with dibucaine. A digest of the protocol: as §5
For data set [21], the system named is Plasma. In words: Stability in 30% plasma from patient with dubucaine-insensitive BuChE assessed as aspirin yield at pH 7.4 in presence of 20 uM BuChE inhibitor dibucaine. The format is ADME, cell-free. To be noted: human. A digest of the protocol: as §5
A short description of data set [22]: as §3. The format is ADME, cell-free. Conditions: 50% human plasma. A digest of the protocol:
as §4

A short description of data set [23]: Stability in 50% human serum assessed as half life of hydrolysis at pH 7.4. The class given is ADME, cell-free. In outline: as §1
A short description of data set [24]: Stability in whole blood assessed as half life of hydrolysis at pH 7.4. The class given is ADME, tissue-based. In outline: as §1
Data set [25] can be described thus: Stability in 10% rat plasma assessed as half life of hydrolysis at pH 7.4. The class given is ADME, cell-free.
Data set [26] has as its system Plasma. Nature of the data set: Stability in 50% human plasma assessed as aspirin yield at pH 7.4. The format is ADME, cell-free. A digest of the protocol:
as §1

A further data set has as its system Serum. Nature of the data set: Stability in 50% human serum assessed as aspirin yield at pH 7.4. The class given is ADME, cell-free. A digest of the protocol:
as §1

A short description of data set [27]: Stability in whole blood assessed as aspirin yield at pH 7.4. The format is ADME, tissue-based. A digest of the protocol:
as §1

A short description of data set [28]: Stability in 30% human plasma assessed as half life of hydrolysis at pH 7.4 in presence of 2 mM arylesterase inhibitor EDTA. The format is ADME, cell-free. To be noted: pH 7.4, with EDTA (arylesterase inhibitor). A digest of the protocol:
as §5

Some results are limits rather than exact numbers.

Sequence of Cholinesterase (Homo sapiens) (P06276 whole entry): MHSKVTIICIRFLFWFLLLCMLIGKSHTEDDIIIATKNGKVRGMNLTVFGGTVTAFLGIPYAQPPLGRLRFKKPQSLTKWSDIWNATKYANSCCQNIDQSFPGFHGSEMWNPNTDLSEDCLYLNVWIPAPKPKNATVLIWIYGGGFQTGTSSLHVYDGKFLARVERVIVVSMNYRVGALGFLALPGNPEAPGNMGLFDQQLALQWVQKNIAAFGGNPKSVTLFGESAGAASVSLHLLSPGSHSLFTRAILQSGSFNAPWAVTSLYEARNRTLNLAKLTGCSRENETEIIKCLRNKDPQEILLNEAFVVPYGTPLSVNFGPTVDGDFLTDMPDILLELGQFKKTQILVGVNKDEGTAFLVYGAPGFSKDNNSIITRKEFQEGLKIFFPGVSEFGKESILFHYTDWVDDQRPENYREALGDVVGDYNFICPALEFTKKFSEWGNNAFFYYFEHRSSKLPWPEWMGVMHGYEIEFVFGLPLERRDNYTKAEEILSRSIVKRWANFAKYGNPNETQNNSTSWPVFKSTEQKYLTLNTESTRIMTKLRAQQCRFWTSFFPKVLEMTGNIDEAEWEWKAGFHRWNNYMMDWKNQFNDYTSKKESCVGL
Sequence of Butyrylcholinesterase (Rattus norvegicus) (Q9JKC1 as listed by the source): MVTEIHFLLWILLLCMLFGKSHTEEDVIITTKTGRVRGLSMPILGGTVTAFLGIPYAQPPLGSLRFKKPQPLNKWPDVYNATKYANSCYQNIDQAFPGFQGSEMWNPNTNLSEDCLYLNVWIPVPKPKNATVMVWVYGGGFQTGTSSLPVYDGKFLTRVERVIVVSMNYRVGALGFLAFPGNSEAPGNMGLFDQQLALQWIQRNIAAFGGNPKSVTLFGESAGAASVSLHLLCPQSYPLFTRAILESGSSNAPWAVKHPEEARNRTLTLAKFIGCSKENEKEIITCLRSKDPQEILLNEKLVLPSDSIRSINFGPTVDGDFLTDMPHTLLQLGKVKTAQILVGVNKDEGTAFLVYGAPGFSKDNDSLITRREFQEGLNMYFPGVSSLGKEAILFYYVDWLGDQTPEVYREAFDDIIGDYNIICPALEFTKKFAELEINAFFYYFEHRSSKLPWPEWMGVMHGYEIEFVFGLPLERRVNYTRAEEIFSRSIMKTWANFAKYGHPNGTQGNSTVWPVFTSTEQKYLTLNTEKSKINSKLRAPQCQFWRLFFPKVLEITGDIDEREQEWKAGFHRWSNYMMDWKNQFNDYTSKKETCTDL

Consider `CC(=O)Oc1ccccc1C(=O)O[C@@H]1CO[C@H]2[C@@H]1OC[C@@H]2O`, for which the Vmax(app) in data set [1] was 0.25. Also, the half-life (as a rule, how long it takes for the measured level to halve) in data set [2] amounted to 4.73 min.

For the compound `CC(=O)Oc1ccccc1C(=O)O[C@H]1CO[C@H]2[C@@H]1OC[C@H]2O`, the Vmax(app) in [1] stood at 0.22. For the same compound, the half-life in data set [2] was determined as 3.25 min. For the same compound, in the data set on Platelet [3], the inhibition (in general, the share of the control response that was lost under treatment) at 100 µM is under 30%. Moreover, in the data set on Plasma [4], the Activity is given as 3%.

As for `CC(=O)Oc1ccccc1C(=O)O[C@H]1CO[C@H]2[C@@H]1OC[C@H]2OC(=O)c1ccccc1OC(C)=O`, in data set [1], the Vmax(app) amounted to 0.3. For the same compound, the half-life in data set [2] amounted to 3.35 min; in data set [6] it was 1.17 min. Further, the IC50 (commonly the point on the concentration scale where inhibition reaches its midpoint) with Platelet [5] was 34.1 µM. In addition, the t1/2 in the data set on Plasma [7] is 0.57 min. Besides, the Activity with Plasma [4] was found to be 51%; with Plasma [8] it was 61%.

In the case of `CC(=O)Oc1ccccc1C(=O)Oc1ccccc1`, the T1/2 in [1] turned out to be 1.3 min.

On to `CC(=O)Oc1ccccc1C(=O)O[C@H]1CO[C@H]2[C@@H]1OC[C@H]2OC(=O)c1ccccc1O`, for which the Vmax(app) in [1] was 0.17; in data set [9], 1.75 M/min. Also, the half-life was determined as 4.9 min in [2]; 0.95 min in data set [10]; 5.8 min in [11]; 3.9 min in [12]; 1.1 min in [13]; 4.6 min in [14]. The half-life in data set [15] amounted to 7.04 min; in data set [20], 2 min; in data set [22] it was 0.49 min; in data set [23], 0.56 min; in data set [24], 0.96 min; in [25], 0.47 min. Moreover, the half-life in [28] came to 1.41 min. The Activity in the data set with Plasma [16] is given as 85%; in the data set with Plasma [17] it was 84%; in the data set on Plasma [18], 30%; in the data set with Plasma [19], 6%; with Plasma [21] it was 69%; with Plasma [4], 74%. Moreover, the Activity was determined as 81% in the data set with Plasma [26], 73% in the data set with Serum and 72% in data set [27]. The IC50 with Platelet [5] turned out to be 17.3 µM.

Turning to `CC(=O)Oc1ccccc1C(=O)O` [ASPIRIN], in data set [1], the T1/2 amounted to 120 min. In the data set on Platelet [5], this compound displayed an IC50 of 25.5 µM.

In the case of `CC(=O)Oc1ccccc1C(=O)O[C@@H]1CO[C@H]2[C@@H]1OC[C@@H]2OC(=O)c1ccccc1O`, in data set [1], the Vmax(app) worked out at 0.23. The half-life in data set [2] came out at 4.21 min.

(Values after ChEMBL document CHEMBL1151719, “Discovery of a "true" aspirin prodrug” (J Med Chem, 2008).)
